Results published in ChEMBL document CHEMBL3091351, “The 3,7-diazabicyclo[3.3.1]nonane scaffold for subtype selective nicotinic acetylcholine receptor (nAChR) ligands. Part 1: the influence of different hydrogen bond acceptor systems on alkyl and (hetero)aryl substituents” (Bioorg Med Chem, 2013).

Assays:
[1] = molecular target: Neuronal acetylcholine receptor subunit alpha-7 (Rattus norvegicus, UniProt Q05941); experiment: Displacement of [3H]methyllycaconitine from alpha7 nAChR in Sprague-Dawley rat forebrain P2 fraction after 90 mins by liquid scintillation counting analysis
[2] = molecular target: Neuronal acetylcholine receptor; alpha4/beta2 (Rattus norvegicus, UniProt P09483+P12390); experiment: Displacement of [3H]epibatidine from alpha4beta2 nAChR in Sprague-Dawley rat forebrain P2 fraction after 90 mins by liquid scintillation counting analysis
How it was run: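 Rat forebrain P2 membranes (60 µg protein) in HSS buffer with 0.5 nM (±)-[3H]epibatidine and 6–9 test concentrations. Incubated 90 min at 22 °C; non-specific binding defined with 300 µM (−)-nicotine. Filtered through PEI-presoaked glass fibre filters and counted by liquid scintillation. Run in duplicate to quadruplicate, with 2–10 independent experiments.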

[3] = Displacement of [3H]epibatidine from (alpha1)2beta1gammadelta nAChR in Torpedo californica electroplax after 90 mins by liquid scintillation counting analysis; set-up: species or system Tetronarce californica
How it was run: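 Torpedo californica electroplax membranes (60–70 µg) incubated with (±)-[3H]epibatidine and 6–9 test concentrations in HSS buffer, 90 min at 22 °C. 300 µM (−)-nicotine defined non-specific binding. PEI-presoaked glass fibre filtration, scintillation counting; duplicate to quadruplicate, 2–10 independent experiments.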

[4] = Displacement of [3H]epibatidine from alpha3beta4 nAChR in calf adrenal membranes fraction after 90 mins by liquid scintillation counting analysis; type: cell membranes, Bos taurus
How it was run: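 Calf adrenal membranes (60–70 µg) in HSS buffer with 0.5 nM (±)-[3H]epibatidine, 6–9 test concentrations, 90 min at 22 °C. Non-specific binding with 300 µM (−)-nicotine. PEI-presoaked glass fibre filtration, liquid scintillation read-out; duplicate to quadruplicate, 2–10 independent experiments.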

Chain of Neuronal acetylcholine receptor; alpha4/beta2 (P09483 whole entry): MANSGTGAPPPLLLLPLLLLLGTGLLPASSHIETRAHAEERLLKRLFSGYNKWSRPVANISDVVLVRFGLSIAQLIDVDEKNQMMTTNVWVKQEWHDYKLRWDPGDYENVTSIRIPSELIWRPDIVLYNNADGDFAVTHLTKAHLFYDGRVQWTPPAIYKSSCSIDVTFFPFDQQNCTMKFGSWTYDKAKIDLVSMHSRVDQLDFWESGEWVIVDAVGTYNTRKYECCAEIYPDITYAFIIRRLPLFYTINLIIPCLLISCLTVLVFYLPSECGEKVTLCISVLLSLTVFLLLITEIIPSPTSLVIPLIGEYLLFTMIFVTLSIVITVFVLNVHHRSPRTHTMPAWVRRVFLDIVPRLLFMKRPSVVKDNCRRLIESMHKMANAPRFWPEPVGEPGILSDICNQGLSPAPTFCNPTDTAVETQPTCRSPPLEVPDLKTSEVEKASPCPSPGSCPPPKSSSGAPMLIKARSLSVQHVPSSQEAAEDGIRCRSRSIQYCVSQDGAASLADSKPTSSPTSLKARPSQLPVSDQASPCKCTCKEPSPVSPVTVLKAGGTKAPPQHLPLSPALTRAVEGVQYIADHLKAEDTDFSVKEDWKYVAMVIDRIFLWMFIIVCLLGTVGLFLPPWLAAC
Chain of Neuronal acetylcholine receptor; alpha4/beta2 (P12390 whole entry): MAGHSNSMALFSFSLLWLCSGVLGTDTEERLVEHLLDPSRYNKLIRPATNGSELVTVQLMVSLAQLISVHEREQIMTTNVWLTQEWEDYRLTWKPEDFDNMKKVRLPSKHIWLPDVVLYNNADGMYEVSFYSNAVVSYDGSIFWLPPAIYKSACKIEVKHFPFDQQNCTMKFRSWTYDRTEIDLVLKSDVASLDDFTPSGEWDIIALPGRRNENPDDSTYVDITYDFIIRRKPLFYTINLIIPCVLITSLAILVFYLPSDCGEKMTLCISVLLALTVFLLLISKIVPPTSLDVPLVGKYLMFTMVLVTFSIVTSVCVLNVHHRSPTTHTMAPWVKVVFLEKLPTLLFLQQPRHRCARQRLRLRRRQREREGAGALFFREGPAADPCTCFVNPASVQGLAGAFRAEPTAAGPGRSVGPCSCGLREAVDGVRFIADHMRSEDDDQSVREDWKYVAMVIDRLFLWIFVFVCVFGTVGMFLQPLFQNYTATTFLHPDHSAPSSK
Chain of Neuronal acetylcholine receptor subunit alpha-7 (Q05941 whole entry): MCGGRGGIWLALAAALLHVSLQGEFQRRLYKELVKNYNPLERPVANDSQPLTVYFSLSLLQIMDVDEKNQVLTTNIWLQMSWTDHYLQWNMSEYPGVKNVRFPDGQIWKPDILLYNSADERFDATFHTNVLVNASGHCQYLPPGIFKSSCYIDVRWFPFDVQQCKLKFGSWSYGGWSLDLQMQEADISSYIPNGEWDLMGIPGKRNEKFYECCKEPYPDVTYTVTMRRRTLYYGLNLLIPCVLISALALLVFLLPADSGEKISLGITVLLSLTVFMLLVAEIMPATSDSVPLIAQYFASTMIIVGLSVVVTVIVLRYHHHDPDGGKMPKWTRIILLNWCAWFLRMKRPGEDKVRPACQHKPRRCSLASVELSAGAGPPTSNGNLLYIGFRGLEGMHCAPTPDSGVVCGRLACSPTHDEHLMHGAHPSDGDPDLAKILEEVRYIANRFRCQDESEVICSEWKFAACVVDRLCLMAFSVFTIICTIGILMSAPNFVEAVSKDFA

| SMILES | Ki [1] [µM] | Ki [2] [µM] | Ki [3] [µM] | Ki [4] [µM] |
| --- | --- | --- | --- | --- |
| Cc1ccc(C(=O)N2C[C@@H]3CNC[C@@H](C3)C2)cc1 | > 10 | 0.221 | > 10 | > 5 |
| N#Cc1ccc(C(=O)N2C[C@@H]3CNC[C@@H](C3)C2)cc1 | > 10 | 0.0207 | > 5 | > 10 |
| O=C(c1c[nH]c2ccccc12)N1C[C@@H]2CNC[C@@H](C2)C1 | > 10 | > 10 | > 10 | > 10 |
| O=C(c1ccc(Br)cc1)N1C[C@@H]2CNC[C@@H](C2)C1 | > 10 | 0.138 | – | > 10 |
| N#Cc1cccc(S(=O)(=O)N2C[C@@H]3CNC[C@@H](C3)C2)c1 | > 10 | 0.97 | – | > 10 |
| O=C(c1ccc2cn[nH]c2c1)N1C[C@@H]2CNC[C@@H](C2)C1 | – | 0.205 | – | – |
| O=C(c1ccc(Cl)nc1)N1C[C@@H]2CNC[C@@H](C2)C1 | – | 0.194 | – | > 1 |
| Cc1ccccc1C(=O)N1C[C@@H]2CNC[C@@H](C2)C1 | > 10 | > 10 | > 10 | > 10 |
| O=C(c1cccnc1)N1C[C@@H]2CNC[C@@H](C2)C1 | > 10 | 0.455 | > 10 | > 10 |
| O=C(c1ccc2ccccc2n1)N1C[C@@H]2CNC[C@@H](C2)C1 | – | > 1 | > 10 | – |
| O=C(c1ccc(Cl)cc1)N1C[C@@H]2CNC[C@@H](C2)C1 | > 10 | 0.13 | – | – |
| CCN1C[C@H]2C[C@@H](C1)CN(C(C)=O)C2 | – | > 5 | – | – |
| O=C(c1cncc(Br)c1)N1C[C@@H]2CNC[C@@H](C2)C1 | > 10 | 0.292 | > 10 | > 5 |
| CCN(CC)C(=O)N1C[C@@H]2CNC[C@@H](C2)C1 | – | > 3 | – | – |
| O=C(c1ccc2ncccc2c1)N1C[C@@H]2CNC[C@@H](C2)C1 | > 10 | 0.0813 | – | > 5 |
| O=C(c1cccs1)N1C[C@@H]2CNC[C@@H](C2)C1 | > 10 | 0.0176 | > 10 | > 10 |
| O=C(c1ccnc2ccccc12)N1C[C@@H]2CNC[C@@H](C2)C1 | – | 0.162 | > 10 | > 5 |
| CS(=O)(=O)N1C[C@@H]2CNC[C@@H](C2)C1 | – | > 5 | > 10 | – |
| CC(C)(C)c1ccc(C(=O)N2C[C@@H]3CNC[C@@H](C3)C2)cc1 | > 10 | > 10 | > 10 | > 10 |
| O=C(c1ccc2[nH]ccc2c1)N1C[C@@H]2CNC[C@@H](C2)C1 | – | 1.8 | – | – |
| O=S(=O)(c1ccccc1)N1C[C@@H]2CNC[C@@H](C2)C1 | > 10 | > 5 | – | > 10 |
| O=C(c1ccc2ccccc2c1)N1C[C@@H]2CNC[C@@H](C2)C1 | > 10 | 0.447 | – | > 10 |
| Cc1ccc(S(=O)(=O)N2C[C@@H]3CNC[C@@H](C3)C2)cc1 | > 10 | 0.858 | – | > 10 |
| O=C(c1cnccn1)N1C[C@@H]2CNC[C@@H](C2)C1 | > 10 | 0.0732 | > 10 | > 10 |
| O=[N+]([O-])c1ccc(S(=O)(=O)N2C[C@@H]3CNC[C@@H](C3)C2)cc1 | > 10 | 0.135 | > 10 | 5.7 |

| SMILES | Ki [1] [µM] | Ki [2] [µM] | Ki [3] [µM] | Ki [4] [µM] |
| --- | --- | --- | --- | --- |
| O=C(c1ccccc1Cl)N1C[C@@H]2CNC[C@@H](C2)C1 | – | > 10 | – | – |
| O=C(c1cc2ccccc2[nH]1)N1C[C@@H]2CNC[C@@H](C2)C1 | > 10 | > 10 | > 10 | > 10 |
| O=C(c1cccc2ccccc12)N1C[C@@H]2CNC[C@@H](C2)C1 | > 10 | > 10 | – | – |
| O=C(c1ccccc1[N+](=O)[O-])N1C[C@@H]2CNC[C@@H](C2)C1 | > 10 | > 10 | > 10 | > 10 |
| O=C(N1CCC(Cc2ccccc2)CC1)N1C[C@@H]2CNC[C@@H](C2)C1 | > 5 | > 10 | > 5 | > 10 |
| N#Cc1ccc(S(=O)(=O)N2C[C@@H]3CNC[C@@H](C3)C2)cc1 | > 10 | 0.645 | – | > 10 |
| O=C(c1ccccc1)N1C[C@@H]2CNC[C@@H](C2)C1 | > 10 | 0.454 | > 10 | > 5 |
| CN(C)C(=O)N1C[C@@H]2CNC[C@@H](C2)C1 | – | 0.499 | – | > 1 |
| O=C(c1cccc(Cl)c1)N1C[C@@H]2CNC[C@@H](C2)C1 | – | > 1 | – | – |
| O=C(c1cccc([N+](=O)[O-])c1)N1C[C@@H]2CNC[C@@H](C2)C1 | > 10 | > 2 | > 10 | > 10 |
| CC(C)(C)OC(=O)N1C[C@@H]2CNC[C@@H](C2)C1 | > 5 | 0.045 | > 10 | 1.28 |
| O=C(c1cccc(F)c1)N1C[C@@H]2CNC[C@@H](C2)C1 | – | 0.386 | > 10 | > 5 |
| O=C(c1ccc([N+](=O)[O-])cc1)N1C[C@@H]2CNC[C@@H](C2)C1 | 1.73 | 0.0159 | > 5 | 4.2 |
| c1ccc(CN2C[C@@H]3CNC[C@@H](C3)C2)cc1 | > 5 | > 10 | > 10 | 0.57 |
| O=C(c1cccc(C(F)(F)F)c1)N1C[C@@H]2CNC[C@@H](C2)C1 | – | 0.147 | > 10 | > 3 |
| COc1ccc(C(=O)N2C[C@@H]3CNC[C@@H](C3)C2)c(OC)c1 | > 5 | > 1 | > 10 | > 5 |
| O=C(c1ccc(O)cc1)N1C[C@@H]2CNC[C@@H](C2)C1 | > 1 | 0.105 | – | – |
| O=C(C1CCCCC1)N1C[C@@H]2CNC[C@@H](C2)C1 | > 10 | > 5 | > 10 | > 5 |
| CC(=O)N1C[C@@H]2C[C@@H](CN(C)C2)C1 | – | 0.2 | – | – |
| CCCN1C[C@H]2C[C@@H](C1)CN(C(C)=O)C2 | – | > 5 | – | – |
| Cn1cccc1C(=O)N1C[C@@H]2CNC[C@@H](C2)C1 | – | 0.662 | – | – |
| O=C(c1ccc(F)cc1)N1C[C@@H]2CNC[C@@H](C2)C1 | > 10 | 0.197 | > 10 | > 10 |
| O=S(=O)(c1ccc(Br)cc1)N1C[C@@H]2CNC[C@@H](C2)C1 | – | > 5 | – | – |
| O=C(N1CCCC1)N1C[C@@H]2CNC[C@@H](C2)C1 | > 10 | > 5 | > 10 | > 10 |
| O=C(N1CCOCC1)N1C[C@@H]2CNC[C@@H](C2)C1 | – | 3.8 | – | – |
